In experiment [1] the test system is HT-22. In words: Neuroprotective activity against glutamate-induced GSH loss in mouse HT22 cells assessed as intracellular GSH level at 1 to 10 uM after 24 hrs. The experiment is classed as functional, cell-based. Put shortly: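 HT22 cells given derivatives (1–10 μM) with 5 mM glutamate. After 24 h, cell extracts analysed for total intracellular GSH by chemical assay. Fisetin 10 μM as positive control. Tested twice; positives tested a third time.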

In experiment [2] the test system is HT-22. In words: Neuroprotective activity in mouse HT22 cells assessed as reduction in IAA-induced ischemia after 24 hrs by MTT assay. The format is functional, cell-based. Put shortly: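 HT22 cells seeded at 5×10^3/well. Next day switched to DMEM + 7.5% DFCS with 20 μM IAA ± derivative doses for 2 h, then IAA-free medium with derivative for 20 h. MTT 2.5 μg/ml for 4 h at 37 °C, solubilised in DMF/SDS pH 4.7, A570 read. Controls for compound toxicity and assay interference. EC50 from dose series; tested twice, third time if EC50 < 1 μM.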
A general note: Formazan colour is commonly taken as a measure of viable cells.

Experiment [3] is described as follows: Antioxidant activity against ABTS radical assessed as trolox equivalent after 4 mins by TEAC assay. The format is functional. The gist of the method:
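ABTS radical cation formed overnight with potassium persulfate and diluted to OD ~0.7 at 734 nm, then mixed with derivative in ethanol. Loss of A734 followed over 4 min. TEAC = slope of % absorbance inhibition vs concentration divided by the slope for Trolox.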

In a further experiment the test system is PC-12. In words: Neurotrophic activity in rat PC12 cells assessed as neurite outgrowth at 1 to 10 uM after 24 hrs. The experiment is classed as functional, cell-based. The gist of the method:
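PC12 cells in N2 medium given derivatives (1–10 μM) for 24 h, fisetin 10 μM as positive control. 100 cells counted in each of three fields. A cell scored positive with ≥1 neurite longer than one cell-body diameter. Tested twice; positives tested a third time.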

A further experiment relates to N9. In words: Antiinflammatory activity in mouse N9 cells assessed as reduction of LPS-induced microglial activation at 1 to 10 uM measured as nitrite level after 24 hrs by Griess reagent-based assay. The experiment is classed as functional. Also on record: scale not given: the % may be the effect or the level left. Put shortly: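 N9 microglia in DME with 7.5% DFCS, given 10 μg/ml LPS alone or with derivatives (1–10 μM) for 24 h. Medium spun to remove floating cells, then nitrite measured with Griess reagent, 10 min at room temperature, absorbance 550 nm. Fisetin 10 μM as positive control. Tested twice; positives tested a third time.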
(In general: Griess reagent forms a coloured azo dye with nitrite.)

Setting [4] is: Mus musculus, HT-22, 24 h, read-out: EC50.

Active and inactive are the calls of the source. A value given as a limit tells only on which side of the number the result lay.

One may read the EC50 as the midpoint of the concentration-response curve.

Turning to `COc1cc(-c2ccc([N+](=O)[O-])c(O)c2)nc2ccccc12`, the result in the experiment on HT-22 [1] and in the experiment with PC-12 was inactive. Also, the EC50 result in the experiment on HT-22 [2] (ht-22) is “Not Active”. In addition, the Activity was determined as 0.18 equiv in experiment [3] and 25% in the experiment with N9.

Consider `O=c1c(O)c(-c2ccc(N3CCCC3)cc2)oc2c1ccc1ccccc12`, for which the outcome in the experiment with HT-22 [1] was inactive. Also, the concentration giving a half-maximal response (EC50) in the experiment with HT-22 [2] (setting [4]) is 0.07 µM. Further, the Activity in experiment [3] is 1.44 equiv; with N9, 26%. Also, the outcome in the experiment with PC-12 was Active.

On to `COc1ccc(/C=C/C(=O)c2cc(C)c(C)cc2O)cc1O`, for which the result in the experiment on HT-22 [1] and in the experiment on PC-12 was inactive. Also, the 50% effective concentration (EC50) in the experiment on HT-22 [2] (setting [4]) stood at 0.2 µM. Moreover, the Activity turned out to be 0.12 equiv in experiment [3] and 56% in the experiment on N9.

As to `O=c1c(O)c(-c2ccc(O)c(O)c2)oc2ccc3ccccc3c12`, in the experiment on HT-22 [1], the outcome was inactive. In addition, the half-maximal effective concentration (EC50) with HT-22 [2] (setting [4]) was 0.25 µM. Besides, the Activity turned out to be 1.26 equiv in experiment [3] and 87% in the experiment with N9. Also, the result with PC-12 was Active.

Take `CCOc1cc(-c2ccc(O)c(O)c2)nc2ccccc12`: the result in the experiment on HT-22 [1] and with PC-12 was Active. Also, the EC50 with HT-22 [2] (setting [4]) is 0.02 µM. Moreover, the figures for the Activity (in experiment [3]; with N9) were 0.9 equiv and 90%, respectively.

Regarding `COc1cc(-c2ccc(N3CCCC3)cc2)nc2ccccc12`, the outcome in the experiment on HT-22 [1] and with PC-12 was inactive. Further, the EC50 result with HT-22 [2] (ht-22) is reported as “Not Active”. The Activity in experiment [3] was 0.27 equiv; with N9, 67%.

Regarding `CN(C)c1ccc(-c2cc(=O)c3ccc4ccccc4c3o2)cc1`, the outcome in the experiment on HT-22 [1] and in the experiment on PC-12 was inactive. Moreover, the EC50 with HT-22 [2] (setting [4]) turned out to be 0.25 µM. For the same compound, the Activity came out at 0.24 equiv in experiment [3] and 35% with N9.

`COc1cc(-c2ccccc2)nc2ccccc12`: the result in the experiment on HT-22 [1] and in the experiment on PC-12 was inactive. In addition, the EC50 with HT-22 [2] (setting [4]) was found to be 0.75 µM. Further, the Activity in experiment [3] was found to be 0.12 equiv; with N9, 6%.

For the compound `COc1cc(-c2cc(=O)c3cc(C)c(C)cc3o2)ccc1OCc1ccccc1`, the outcome in the experiment on HT-22 [1] and in the experiment with PC-12 was inactive. Moreover, in the experiment with HT-22 [2] (setting [4]), the EC50 came to 0.5 µM. The values for the Activity (in experiment [3]; in the experiment on N9) were 0.09 equiv and 83%, respectively.

For the compound `Cc1cc2oc(-c3ccc(O)c(O)c3)c(O)c(=O)c2cc1C`, the result in the experiment on HT-22 [1] and in the experiment on PC-12 was inactive. Moreover, in the experiment with HT-22 [2] (setting [4]), the EC50 was 0.5 µM. Besides, the Activity in experiment [3] was 1.89 equiv; in the experiment with N9, 82%.

Turning to `COc1cc(-c2ccc(N(C)C)cc2)nc2ccccc12`, the outcome with HT-22 [1] and with PC-12 was inactive. Also, the EC50 in the experiment on HT-22 [2] (setting [4]) stood at 0.06 µM. Moreover, the Activity in experiment [3] was determined as 0.06 equiv; in the experiment on N9, 62%.

Regarding `CCOc1ccc(-c2oc3cc(C)c(C)cc3c(=O)c2O)cc1OCC`, the result in the experiment with HT-22 [1] and in the experiment on PC-12 was inactive. For the same compound, the concentration giving a half-maximal response (EC50) in the experiment with HT-22 [2] (setting [4]) was 0.5 µM. For the same compound, the Activity in experiment [3] is 0.84 equiv; with N9 it was 11%.

Take `CC(C)Oc1cc(-c2ccc(N(C)C)cc2)nc2ccccc12`: the result with HT-22 [1] and with PC-12 was inactive. The EC50 with HT-22 [2] (setting [4]) was 0.05 µM. For the same compound, the Activity in experiment [3] stood at 0.15 equiv; with N9, 71%.

`Cc1cc2oc(-c3ccc(O)cc3O)c(O)c(=O)c2cc1C`: the outcome with HT-22 [1] and in the experiment on PC-12 was inactive. In the experiment on HT-22 [2] (setting [4]), the EC50 is > 0.5 µM. Further, the Activity in experiment [3] turned out to be 1.56 equiv; in the experiment on N9, 0%.

On to `COc1cc(-c2cc(OC)c3ccccc3n2)ccc1O`, for which the result in the experiment with HT-22 [1] and with PC-12 was inactive. Moreover, in the experiment with HT-22 [2] (setting [4]), the EC50 is 0.5 µM. Besides, the Activity was determined as 0.15 equiv in experiment [3] and 90% in the experiment on N9.

For `CC(C)Oc1cc(-c2ccc(O)cc2O)nc2ccccc12`, the outcome in the experiment with HT-22 [1] and with PC-12 was inactive. Besides, the EC50 in the experiment on HT-22 [2] (setting [4]) came to 0.21 µM. Further, the results for the Activity (in experiment [3]; with N9) were 0.27 equiv and 64%, respectively.

For the compound `COc1cc(-c2cc(=O)c3ccc4ccccc4c3o2)ccc1O`, the outcome in the experiment with HT-22 [1] and with PC-12 was inactive. Besides, in the experiment on HT-22 [2] (setting [4]), the EC50 amounted to 0.04 µM. For the same compound, the results for the Activity (in experiment [3]; in the experiment on N9) were 0.2 equiv and 19%, respectively.

Consider `COc1cc(-c2ccc(O)cc2O)nc2ccccc12`, for which the outcome in the experiment on HT-22 [1] and in the experiment with PC-12 was inactive. Moreover, in the experiment on HT-22 [2] (setting [4]), the EC50 was > 0.5 µM. Besides, the figures for the Activity (in experiment [3]; with N9) were 0.05 equiv and 84%, respectively.

As to `CCOc1ccc(-c2cc(=O)c3ccc4ccccc4c3o2)cc1OCC`, the outcome in the experiment with HT-22 [1] and in the experiment with PC-12 was inactive. Also, the EC50 entry in the experiment with HT-22 [2] (ht-22) is listed as “Not Active”. The Activity was determined as 0.2 equiv in experiment [3] and 2% with N9.

Take `CC(C)Oc1cc(-c2ccc(N3CCCC3)cc2)nc2ccccc12`: the outcome in the experiment with HT-22 [1] and in the experiment on PC-12 was inactive. The EC50 in the experiment on HT-22 [2] (setting [4]) was 0.5 µM. Moreover, the results for the Activity (in experiment [3]; in the experiment on N9) were 0.27 equiv and 67%, respectively.

As to `Cc1cc(O)c(C(=O)/C=C/c2ccc(O)cc2O)cc1C`, the outcome in the experiment on HT-22 [1] was inactive. In addition, in the experiment with HT-22 [2] (setting [4]), the EC50 is 0.05 µM. Moreover, the Activity in experiment [3] was 0.93 equiv; in the experiment on N9, 53%. In the experiment with PC-12, the result was Active.

Consider `COc1cc(-c2oc3cc(C)c(C)cc3c(=O)c2O)ccc1OCc1ccccc1`, for which the result with HT-22 [1] and in the experiment with PC-12 was inactive. In the experiment on HT-22 [2] (setting [4]), the EC50 was 0.17 µM. Further, the Activity in experiment [3] came to 0.27 equiv; in the experiment on N9, 14%.

In the case of `O=c1cc(-c2ccc(N3CCCC3)cc2)oc2c1ccc1ccccc12`, the outcome in the experiment on HT-22 [1] and in the experiment with PC-12 was inactive. Further, the EC50 with HT-22 [2] (setting [4]) amounted to 0.2 µM. For the same compound, the Activity was 0.03 equiv in experiment [3] and 23% with N9.

In the case of `Cc1cc2oc(-c3ccc(O)cc3O)cc(=O)c2cc1C`, the result in the experiment on HT-22 [1] and with PC-12 was inactive. In addition, the EC50 in the experiment on HT-22 [2] (setting [4]) was > 0.5 µM. In addition, the values for the Activity (in experiment [3]; in the experiment with N9) were 0.15 equiv and 5%, respectively.

Regarding `CCOc1ccc(-c2cc(=O)c3cc(C)c(C)cc3o2)cc1OCC`, the result with HT-22 [1] and with PC-12 was inactive. For the same compound, the EC50 result with HT-22 [2] (ht-22) is “Not Active”. Further, the Activity was 0.15 equiv in experiment [3] and 2% in the experiment with N9.

For `CCOc1ccc(/C=C/C(=O)c2cc(C)c(C)cc2O)cc1OCC`, the outcome in the experiment with HT-22 [1] and with PC-12 was inactive. In addition, the EC50 result in the experiment on HT-22 [2] (ht-22) is listed as “Not Active”. Further, the Activity in experiment [3] came to 0.09 equiv; in the experiment on N9, 56%.

Take `COc1cc(-c2ccc(O)cc2)nc2ccccc12`: the outcome in the experiment with HT-22 [1] and in the experiment on PC-12 was inactive. In addition, in the experiment with HT-22 [2] (ht-22), the EC50 entry is listed as “Not Active”. Also, the values for the Activity (in experiment [3]; in the experiment on N9) were 0.81 equiv and 4%, respectively.

For the compound `Cc1cc2oc(-c3ccc(N(C)C)cc3)cc(=O)c2cc1C`, the outcome in the experiment with HT-22 [1] and with PC-12 was inactive. For the same compound, in the experiment with HT-22 [2] (setting [4]), the 50% effective concentration (EC50) was > 0.5 µM. Further, the Activity is 0 equiv in experiment [3] and 8% with N9.

With `CCOc1ccc(-c2oc3c(ccc4ccccc43)c(=O)c2O)cc1OCC`, the result in the experiment with HT-22 [1] and with PC-12 was inactive. Further, in the experiment on HT-22 [2] (setting [4]), the EC50 amounted to 0.3 µM. Further, the Activity in experiment [3] came out at 0.15 equiv; with N9 it was 13%.

In the case of `CCOc1ccc(/C=C/C(=O)c2ccc3ccccc3c2O)cc1OCC`, the result with HT-22 [1] and with PC-12 was inactive. In addition, in the experiment on HT-22 [2] (ht-22), the EC50 result is listed as “Not Active”. For the same compound, the Activity turned out to be 0.12 equiv in experiment [3] and 5% in the experiment on N9.

For the compound `CC(C)Oc1cc(-c2ccc(O)c(O)c2)nc2ccccc12`, the outcome with HT-22 [1] and with PC-12 was Active. In addition, the concentration for a half-maximal effect (EC50) in the experiment on HT-22 [2] (setting [4]) turned out to be 0.02 µM. The results for the Activity (in experiment [3]; in the experiment on N9) were 0.18 equiv and 80%, respectively.

Turning to `Cc1cc2oc(-c3ccc(N4CCCC4)cc3)cc(=O)c2cc1C`, the outcome with HT-22 [1] and in the experiment with PC-12 was inactive. For the same compound, the EC50 in the experiment on HT-22 [2] (setting [4]) was > 0.5 µM. Besides, the Activity worked out at 0.12 equiv in experiment [3] and 2% with N9.

These data come from ChEMBL document CHEMBL1949657, “Chemical modification of the multitarget neuroprotective compound fisetin” (J Med Chem, 2012).
